Measured values from ChEMBL document CHEMBL2069211, “Busseihydroquinones A-D from the roots of Pentas bussei” (J Nat Prod, 2012).
pIC50: −log10 of the molar value. Active and inactive are the calls of the source. The calls are words filed in the database; no cut-off is given here.

Assays:
Plasmodium falciparum [1] = experiment: Antiplasmodial activity against chloroquine-sensitive Plasmodium falciparum D6 by SYBR green I-based assay; type: functional, organism-based
Outline: (§1)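 Drug susceptibility is measured with the SYBR Green I-based in vitro malaria assay. Chloroquine and mefloquine run alongside as reference drugs. IC50 is the mean of at least 3 independent experiments.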

Plasmodium falciparum [2] = experiment: Antiplasmodial activity against chloroquine-resistant Plasmodium falciparum W2 by SYBR green I-based assay; type: functional, organism-based; outline: as §1
[3] = Toxicity against human MCF7 cells incubated for 48 hrs by PrestoBlue cell viability reagent based assay; conditions: read-out: LD50
Outline: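 MCF-7 cells are grown in DMEM with 10% FBS, 2 mM L-glutamine and penicillin/streptomycin at 37 °C in 5% CO2. They are seeded for exponential growth and preincubated 24 h. Drug or DMSO vehicle (0.1% or 1.0% v/v) is then added for 48 h. PrestoBlue absorbance is read at 570 nm (600 nm reference). Viability is expressed as % of vehicle, six replicates, with repeated independent experiments.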

[4] = Selectivity index, ratio of LD50 for human MCF7 cells to IC50 for chloroquine-sensitive Plasmodium falciparum D6; type: toxicity, cell-based; conditions: read-out: Selectivity Index
Outline: (§2)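 The selectivity index is the MCF-7 LD50 (48 h PrestoBlue assay) divided by the P. falciparum IC50 (SYBR Green I assay) for the same strain.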

[5] = Selectivity index, ratio of LD50 for human MCF7 cells to IC50 for chloroquine-resistant Plasmodium falciparum W2; type: toxicity, cell-based; conditions: read-out: Selectivity Index; outline: as §2
Escherichia coli = experiment: Antimicrobial activity against Escherichia coli at 0.1 mg/disc incubated for 24 to 72 hrs by disc diffusion assay; type: functional, organism-based
Outline: (§3)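 Paper discs loaded with sample are laid on seeded agar plates, in triplicate under sterile conditions. Incubation is at 37 °C for E. coli, S. aureus and C. albicans, and at 25 °C for A. niger. Streptomycin (bacteria) and nystatin (fungi) serve as standards at 0.1 mg/100 μL. Sample solvents serve as controls.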

Staphylococcus aureus = experiment: Antimicrobial activity against Staphylococcus aureus at 0.1 mg/disc incubated for 24 to 72 hrs by disc diffusion assay; type: functional, organism-based; outline: as §3
Candida albicans = experiment: Antimicrobial activity against Candida albicans at 0.1 mg/disc incubated for 24 to 72 hrs by disc diffusion assay; type: functional, organism-based; outline: as §3
Aspergillus niger = experiment: Antimicrobial activity against Aspergillus niger at 0.1 mg/disc incubated for 24 to 72 hrs by disc diffusion assay; type: functional, organism-based; outline: as §3

| SMILES | pIC50 (Plasmodium falciparum [1]) | pIC50 (Plasmodium falciparum [2]) | CC50 at 48 h [3] [µM] | selectivity ratio [4] | selectivity ratio [5] | inhibition zone (IZ) (Escherichia coli) | inhibition zone (IZ) (Staphylococcus aureus) | inhibition zone (IZ) (Candida albicans) | inhibition zone (IZ) (Aspergillus niger) |
| --- | --- | --- | --- | --- | --- | --- | --- | --- | --- |
| COC(=O)c1cc(OC)c2cc(O)c3c(c2c1O)C=CC(C)(CCC=C(C)C)O3 (racemic) | 4.51 | 4.07 | 86.4 | 2.83 | 1.02 | inactive | inactive | inactive | inactive |
| COc1cc(C(=O)O)c(O)c2ccc3c(c12)C=C1/C(=C(\C)C=O)CCC1(C)O3 (racemic) [BUSSEIHYDROQUINONE D] | 4.71 | 4.10 | > 262 | > 13.4 | > 3.27 | inactive | inactive | inactive | inactive |
| COC(=O)c1cc(OC)c2cc(OC)c(OC)c(O)c2c1O [BUSSEIHYDROQUINONE A] | 4.44 | 3.84 | 304 | 8.44 | 2.11 | inactive | inactive | inactive | inactive |
| OC(c1cc(C(F)(F)F)nc2c(C(F)(F)F)cccc12)C1CCCCN1 (stereo unspecified) [MEFLOQUINE] | 7.54 |  |  |  |  |  |  |  |  |
| COc1cc(C(=O)O)c(O)c2ccc3c(c12)C=CC(C)(CCC=C(C)C)O3 (racemic) [BUSSEIHYDROQUINONE C] | 4.49 | 4.22 | > 272 | > 8.32 | > 4.52 | inactive | inactive | inactive | inactive |
| COc1cc(C(=O)O)c(O)c2ccc3c(c12)C=CC(C)(C)O3 [BUSSEIHYDROQUINONE B] | 4.56 | 3.90 | 374 | 13.4 | 2.96 | inactive | inactive | inactive | inactive |
